Converted amounts (≈) assume the structure as drawn. The source made the active and inactive calls. No cut-off for these calls is given here.
Assays:
[1] = tested on: Bacillus subtilis; test: microbe, parasite or virus in culture; type: functional; conditions: ATCC 6633
[2] = tested on: Escherichia coli; test: Antibacterial activity against Escherichia coli ATCC 35218; type: functional
[3] = tested on: Pseudomonas fluorescens; test: Antibacterial activity against Pseudomonas fluorescens ATCC 13525; type: functional
[4] = tested on: Staphylococcus aureus; test: Antibacterial activity against Staphylococcus aureus ATCC 6538; type: functional
[5] = tested on: Pseudomonas aeruginosa; test: Antibacterial activity against Pseudomonas aeruginosa ATCC 13525; type: functional, organism-based
How it was run: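 Broth microdilution in MH medium with an inoculum of about 10⁵ cfu/mL. Compounds were serially diluted from a DMSO stock and incubated 24 h at 37 °C. MIC was read visually, then confirmed colorimetrically: MTT (2 mg/mL in PBS, pH 7.4) was added for 4–5 h at room temperature, the dye was extracted with isopropanol/5% 1 mol/L HCl for 12 h, and OD was read at 550 nm.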

[6] = Inhibition of Escherichia coli DNA gyrase supercoiling activity

MIC [1] [µg/mL]	MIC [2] [µg/mL]	MIC [3] [µg/mL]	MIC [4] [µg/mL]	IC50 [6] [µg/mL]	SMILES	Activity [5]
3.12 (≈ 7.44 µM)	3.12 (≈ 7.44 µM)	12.5 (≈ 29.7 µM)	3.12 (≈ 7.44 µM)	100 (≈ 238 µM)	C=CC(=O)O/N=C(/C)N1N=C(c2ccc(Cl)cc2Cl)CC1c1ccccc1F (configuration not stated)	Active
6.25 (≈ 14 µM)	6.25 (≈ 14 µM)	12.5 (≈ 28 µM)	6.25 (≈ 14 µM)	4 (≈ 8.96 µM)	CC1=NN(/C(C)=N\OC(=O)c2cccnc2)C(c2ccc(OCc3ccc(F)cc3)cc2)C1 (configuration not stated)	Active
